Assay results published in ChEMBL document CHEMBL1255546, “Discovery of potent and selective histamine H3 receptor inverse agonists based on the 3,4-dihydro-2H-pyrazino[1,2-a]indol-1-one scaffold” (Bioorg Med Chem Lett, 2010).
Values after ≈ are worked out from the molar mass of the structure shown. Active and inactive are the calls of the source. The calls are words filed in the database; no cut-off is given here.

What was measured:
[1] = target: Cytochrome P450 3A4 (Homo sapiens, UniProt P08684); assay: Inhibition of CYP3A4; type: ADME
Sequence of Cytochrome P450 3A4 (P08684 whole entry): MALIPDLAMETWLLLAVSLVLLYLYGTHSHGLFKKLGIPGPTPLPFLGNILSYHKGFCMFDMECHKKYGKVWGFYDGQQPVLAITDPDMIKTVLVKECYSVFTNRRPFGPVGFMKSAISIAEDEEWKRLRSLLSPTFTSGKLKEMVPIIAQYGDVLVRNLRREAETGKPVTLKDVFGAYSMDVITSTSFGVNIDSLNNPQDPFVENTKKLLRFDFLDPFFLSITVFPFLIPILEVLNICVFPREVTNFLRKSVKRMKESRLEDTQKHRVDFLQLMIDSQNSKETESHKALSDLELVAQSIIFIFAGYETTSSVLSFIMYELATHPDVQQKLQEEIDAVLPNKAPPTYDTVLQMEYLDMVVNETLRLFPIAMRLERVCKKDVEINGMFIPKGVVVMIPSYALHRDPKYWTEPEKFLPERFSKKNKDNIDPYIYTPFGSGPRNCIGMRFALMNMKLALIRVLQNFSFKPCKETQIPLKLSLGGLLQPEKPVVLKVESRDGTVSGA

[2] = target: Histamine H2 receptor (Homo sapiens) (UniProt P25021); assay: Displacement of [3H]-tiotidine from human histamine H2 receptor; parameters: concentration or dose not given beside the values; settings: concentration not given here
Sequence of Histamine H2 receptor (Homo sapiens) (P25021 whole entry): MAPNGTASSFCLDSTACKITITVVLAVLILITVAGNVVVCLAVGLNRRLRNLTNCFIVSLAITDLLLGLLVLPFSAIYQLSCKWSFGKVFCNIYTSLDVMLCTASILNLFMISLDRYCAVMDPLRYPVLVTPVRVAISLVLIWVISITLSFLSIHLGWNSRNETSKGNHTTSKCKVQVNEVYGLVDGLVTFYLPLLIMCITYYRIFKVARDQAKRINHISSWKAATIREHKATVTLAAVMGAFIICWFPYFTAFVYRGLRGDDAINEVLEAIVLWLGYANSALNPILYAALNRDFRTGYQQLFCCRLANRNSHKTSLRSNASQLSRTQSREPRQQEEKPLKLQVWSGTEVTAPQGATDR
Procedure, shortened: (§1)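 Radioligand displacement assays, single determination (n = 1) each: [3H]-mepyramine at H1, [3H]-tiotidine at H2, [3H]-histamine at H4.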

[3] = Intrinsic clearance in human liver microsomes; type: ADME, Microsome
[4] = Intrinsic clearance in rat liver microsomes; type: ADME, Microsome
[5] = target: T1, Histamine H3 receptor (Homo sapiens, UniProt Q9Y5N1); assay: Displacement of [3H]-RAMH from human histamine H3 receptor
T1 sequence (Q9Y5N1 whole entry): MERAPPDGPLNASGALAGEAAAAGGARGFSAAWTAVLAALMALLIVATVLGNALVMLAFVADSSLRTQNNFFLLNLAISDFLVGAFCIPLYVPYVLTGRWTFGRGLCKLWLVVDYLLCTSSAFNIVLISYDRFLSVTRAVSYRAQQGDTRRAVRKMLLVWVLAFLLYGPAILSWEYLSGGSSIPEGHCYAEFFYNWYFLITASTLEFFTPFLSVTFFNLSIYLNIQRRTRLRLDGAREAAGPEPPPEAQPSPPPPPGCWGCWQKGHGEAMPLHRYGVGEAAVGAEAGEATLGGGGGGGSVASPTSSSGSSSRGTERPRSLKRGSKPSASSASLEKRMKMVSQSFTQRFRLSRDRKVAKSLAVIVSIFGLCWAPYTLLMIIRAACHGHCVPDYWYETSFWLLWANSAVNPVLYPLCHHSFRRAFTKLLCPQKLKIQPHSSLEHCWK

[6] = target: Cytochrome P450 2C9 (Homo sapiens, UniProt P11712); assay: Inhibition of CYP2C9; type: ADME
Sequence of Cytochrome P450 2C9 (P11712 whole entry): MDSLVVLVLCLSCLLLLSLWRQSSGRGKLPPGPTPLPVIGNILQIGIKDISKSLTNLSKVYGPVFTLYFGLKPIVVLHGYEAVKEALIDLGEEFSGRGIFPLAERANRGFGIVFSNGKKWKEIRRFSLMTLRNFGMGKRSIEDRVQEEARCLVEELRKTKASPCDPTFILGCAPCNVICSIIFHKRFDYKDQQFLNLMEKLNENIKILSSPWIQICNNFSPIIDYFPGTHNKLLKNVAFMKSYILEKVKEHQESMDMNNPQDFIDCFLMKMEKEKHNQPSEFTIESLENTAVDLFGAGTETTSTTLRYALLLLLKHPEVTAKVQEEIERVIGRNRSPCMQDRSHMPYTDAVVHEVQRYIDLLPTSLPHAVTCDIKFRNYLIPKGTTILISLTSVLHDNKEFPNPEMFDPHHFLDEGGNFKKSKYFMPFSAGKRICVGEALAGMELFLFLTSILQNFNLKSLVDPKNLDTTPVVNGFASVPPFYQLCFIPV

[7] = target: T1, Histamine H3 receptor; assay: Inverse agonist activity at human recombinant histamine H3 receptor assessed as effect on [35S]GTPgammaS binding; type: functional
[8] = target: Cytochrome P450 2D6 (Homo sapiens, UniProt P10635); assay: Inhibition of CYP2D6; type: ADME
Sequence of Cytochrome P450 2D6 (P10635 whole entry): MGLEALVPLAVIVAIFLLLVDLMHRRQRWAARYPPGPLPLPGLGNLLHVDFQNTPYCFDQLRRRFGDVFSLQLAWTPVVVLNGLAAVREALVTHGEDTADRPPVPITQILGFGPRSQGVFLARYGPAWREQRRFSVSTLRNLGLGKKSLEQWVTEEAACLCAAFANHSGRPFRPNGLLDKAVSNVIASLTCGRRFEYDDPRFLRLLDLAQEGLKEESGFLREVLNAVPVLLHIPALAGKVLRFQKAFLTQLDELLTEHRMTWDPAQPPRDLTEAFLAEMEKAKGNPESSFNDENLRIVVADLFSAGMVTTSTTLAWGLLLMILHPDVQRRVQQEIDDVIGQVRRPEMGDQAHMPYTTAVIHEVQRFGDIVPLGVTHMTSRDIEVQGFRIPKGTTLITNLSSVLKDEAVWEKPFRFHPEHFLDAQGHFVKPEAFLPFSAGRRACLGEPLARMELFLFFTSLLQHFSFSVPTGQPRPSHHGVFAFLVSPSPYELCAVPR

[9] = target: Histamine H1 receptor (Homo sapiens) (UniProt P35367); assay: Displacement of [3H]-mepyramine from human histamine H1 receptor; parameters: concentration or dose not given beside the values; settings: concentration not given here; procedure, shortened: as §1
Sequence of Histamine H1 receptor (Homo sapiens) (P35367 whole entry): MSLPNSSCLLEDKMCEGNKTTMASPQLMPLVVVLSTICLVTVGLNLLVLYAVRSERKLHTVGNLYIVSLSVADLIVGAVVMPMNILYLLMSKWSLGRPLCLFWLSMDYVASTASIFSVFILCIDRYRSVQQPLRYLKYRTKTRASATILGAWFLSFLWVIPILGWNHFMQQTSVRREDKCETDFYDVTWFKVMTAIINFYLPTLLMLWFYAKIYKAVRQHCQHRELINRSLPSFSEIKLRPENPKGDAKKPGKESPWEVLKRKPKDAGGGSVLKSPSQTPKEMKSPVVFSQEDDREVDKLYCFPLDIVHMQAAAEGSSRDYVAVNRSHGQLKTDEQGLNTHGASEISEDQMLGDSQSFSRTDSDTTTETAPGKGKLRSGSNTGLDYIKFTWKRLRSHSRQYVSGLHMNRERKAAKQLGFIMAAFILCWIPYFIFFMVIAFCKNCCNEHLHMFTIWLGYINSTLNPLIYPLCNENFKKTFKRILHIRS

[10] = Lipophilicity, log D of the compound at pH 7.4; type: physicochemical; settings: buffer
[11] = target: Histamine H4 receptor (Homo sapiens) (UniProt Q9H3N8); assay: Displacement of [3H]-histamine from human histamine H4 receptor; parameters: concentration or dose not given beside the values; settings: concentration not given here; procedure, shortened: as §1
Sequence of Histamine H4 receptor (Homo sapiens) (Q9H3N8 whole entry): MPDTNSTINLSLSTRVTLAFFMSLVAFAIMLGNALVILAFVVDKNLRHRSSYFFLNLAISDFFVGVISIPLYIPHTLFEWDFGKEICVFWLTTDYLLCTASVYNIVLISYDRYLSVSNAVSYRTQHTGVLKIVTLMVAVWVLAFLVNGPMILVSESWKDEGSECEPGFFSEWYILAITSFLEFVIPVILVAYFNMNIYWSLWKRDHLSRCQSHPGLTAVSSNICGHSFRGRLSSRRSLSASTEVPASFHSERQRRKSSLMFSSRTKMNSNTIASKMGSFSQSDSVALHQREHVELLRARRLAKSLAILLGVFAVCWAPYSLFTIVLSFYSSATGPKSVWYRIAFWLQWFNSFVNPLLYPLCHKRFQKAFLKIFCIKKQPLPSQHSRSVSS

[12] = Aqueous solubility of the compound in 0.05 M phosphate buffer at pH 6.5; type: physicochemical
[13] = system: Rattus norvegicus; assay: Inhibition of (R)-alpha-methyl histamine-induced increased water intake in rat dipsogenia model at 10 mg/kg, po; type: functional
[14] = target: T2, Histamine H3 receptor (Rattus norvegicus, UniProt Q9QYN8); assay: Inverse agonist activity at rat histamine H3 receptor; type: functional
T2 sequence (Q9QYN8 whole entry): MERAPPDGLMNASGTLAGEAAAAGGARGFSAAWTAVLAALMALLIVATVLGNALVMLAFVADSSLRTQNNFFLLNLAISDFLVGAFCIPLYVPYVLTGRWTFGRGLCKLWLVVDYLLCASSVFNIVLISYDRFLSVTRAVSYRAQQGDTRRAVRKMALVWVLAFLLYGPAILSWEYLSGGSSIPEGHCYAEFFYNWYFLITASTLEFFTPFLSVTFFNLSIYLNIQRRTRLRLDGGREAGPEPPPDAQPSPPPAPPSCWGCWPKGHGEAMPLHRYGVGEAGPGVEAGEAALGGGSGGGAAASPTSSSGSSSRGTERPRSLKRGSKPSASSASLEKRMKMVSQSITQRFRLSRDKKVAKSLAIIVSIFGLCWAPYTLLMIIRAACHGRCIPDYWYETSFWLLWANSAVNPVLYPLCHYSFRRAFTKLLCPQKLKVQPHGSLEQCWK

[15] = system: Rattus norvegicus; assay: Inhibition of water intake in rat dipsogenia model at 10 mg/kg, po; type: functional, organism-based; parameters: dose 10 mg/kg
[16] = target: T2, Histamine H3 receptor; assay: Binding affinity to rat histamine H3 receptor
[17] = system: Rattus norvegicus; assay: Toxicity in rat assessed as change in behavioral effect at 10 mg/kg, po measured for 1 hr; type: organism-based; parameters: dose 10 mg/kg, route oral; settings: in vivo
[18] = target: T1, Histamine H3 receptor; settings: 3 uM

SMILES | IC50 [1] [nM] | inhibition [2] [%] | microsomal CLint [3] [µL/min/mg] | microsomal CLint [4] [µL/min/mg] | Ki [5] [nM] | IC50 [6] [nM] | EC50 [7] [nM] | IC50 [8] [nM] | inhibition [9] [%] | logD [10] | inhibition [11] [%] | solubility [12] [µg/mL] | inhibition in vivo at 10 mg/kg [13] [%] | EC50 [14] [nM] | inhibition [15] | Ki [16] [nM] | Activity [17] | inhibition [18] [%]
CC(C)N1CCC(Oc2ccc3c(c2)cc2n3C[C@@H](C)NC2=O)CC1 | > 50000 | 13 | 7 | 10 | 9 | > 50000 | 46 | > 50000 | 2 | 0.28 | 7 | 284 (≈ 832 µM) |  |  |  |  |  | 
C[C@@H]1CCCN1CCCOc1ccc2c(c1)cc1n2CCNC1=O | > 50000 | 4 |  | 37 | 7 | > 50000 | 4 | > 50000 | 13 | 0.13 | -4 | > 436 |  |  |  |  |  | 
CC(C)N1CCC(Oc2ccc3c(c2)cc2n3CCN(C)C2=O)CC1 | > 50000 | 11 | 1 | 23 | 31 | > 50000 | 48 | 15000 | -4 | 0.13 | 0 | > 455 |  |  |  |  |  | 
CC(C)N1CCC(Oc2ccc3c(c2)cc2n3C[C@@H](C)N(CC3CC3)C2=O)CC1 | > 50000 | 8 | 6 | 10 | 5 | > 50000 | 18 | > 50000 | 3 | 1.4 | 12 | > 441 | 64 | 18 | inactive | 12 | Non-toxic | 
CC(C)N1CCC(Oc2ccc3c(c2)cc2n3CCN(Cc3ccncc3)C2=O)CC1 | 6000 |  | 8 | 27 | 5 | > 50000 | 12 | > 50000 | 4 | 0.64 | 3 | > 456 |  |  |  |  |  | 
CC(C)N1CCC(Oc2ccc3c(c2)cc2n3CCN(Cc3cccc(F)c3)C2=O)CC1 |  | 21 |  |  | 14 |  | 23 |  | 24 |  | 4 |  |  |  |  |  |  | 
CC(C)N1CCC(Oc2ccc3c(c2)cc2n3CCN(CC(F)(F)F)C2=O)CC1 |  | -6 |  |  | 34 |  | 40 |  | -1 |  | -4 |  |  |  |  |  |  | 
CC(C)N1CCC(Oc2ccc3[nH]c4c(c3c2)CCNC4=O)CC1 |  |  |  |  | > 3000 |  |  |  |  |  |  |  |  |  |  |  |  | 35
CC(C)N1CCC(Oc2ccc3c(c2)cc2n3CCN(CC3CC3)C2=O)CC1 | > 50000 | 6 | 14 | 9 | 9 | > 50000 | 28 | > 50000 |  | 1.09 | 7 | > 508 |  |  |  |  |  | 
CC(C)N1CCC(Oc2ccc3c(c2)cc2n3CCCN(CC3CC3)C2=O)CC1 |  | 15 |  |  |  |  | 36 |  | 5 |  | -7 |  |  |  |  |  |  | 
CC(C)N1CCC(Oc2ccc3c(c2)cc2n3CCN(CCO)C2=O)CC1 | > 50000 | 14 | 9 | 11 | 46 | > 50000 | 56 | 900 | -1 | -0.25 | -5 | > 406 |  |  |  |  |  | 
CC(C)N1CCC(Oc2ccc3c(c2)cc2n3[C@@H](C)CNC2=O)CC1 | 26000 | 9 | 4 |  | 42 | > 50000 | 94 | > 50000 | 11 | 0.28 | 10 | 345 (≈ 1010 µM) |  |  |  |  |  | 
C[C@H]1CCCN1CCCOc1ccc2c(c1)cc1n2CCNC1=O |  | 10 |  |  | 21 |  | 140 |  | 11 |  | 4 |  |  |  |  |  |  | 
CC(C)N1CCC(Oc2cc3cc4n(c3cc2Br)[C@@H](C)CN(CC2CC2)C4=O)CC1 | > 50000 | -3 | 7 | 20 | 2 | > 50000 | 2 | > 50000 | 10 | 2.32 | 1 | 506 (≈ 1070 µM) |  |  |  |  |  | 
CC(C)N1CCC(Oc2ccc3c(c2)cc2n3CCN(Cc3ccccn3)C2=O)CC1 |  | 4 |  |  | 6 |  | 14 |  | 6 |  | -3 |  |  |  |  |  |  | 
O=C1NCCn2c1cc1cc(OC3CCN(CC4CC4)CC3)ccc12 |  | 9 |  |  | 129 |  |  |  | -4 |  | 3 |  |  |  |  |  |  | 
CC(C)N1CCC(Oc2cc3cc4n(c3cc2Br)[C@@H](C)CNC4=O)CC1 | > 50000 | 18 | 1 | 12 | 4 | > 50000 | 4 | > 50000 |  | 1.13 | -10 | > 526 |  |  |  |  |  | 
O=C1NCCn2c1cc1cc(OCCCN3CCCCC3)ccc12 |  | 45 |  |  | 18 |  | 74 |  | 33 |  | 8 |  |  |  |  |  |  | 
C[C@H]1CC[C@H](C)N1CCCOc1ccc2c(c1)cc1n2CCNC1=O |  | 17 |  |  | 11 |  | 24 |  | 16 |  | 6 |  |  |  |  |  |  | 
CC(C)N1CCC(Oc2ccc3c(c2)cc2n3CCCNC2=O)CC1 | > 50000 | 9 |  | 28 | 17 | > 50000 | 26 | > 50000 | 3 | 0.07 | -3 | > 455 |  |  |  |  |  | 
CC(C)N1CCC(Oc2ccc3c(c2)cc2n3CCN(Cc3ccccc3F)C2=O)CC1 |  | 6 |  |  | 6 |  | 28 |  | 16 |  | 1 |  |  |  |  |  |  | 
CC(C)N1CCC(Oc2ccc3c(c2)cc(C(=O)N2CCC(F)(F)CC2)n3C(C)C)CC1 | > 50000 | -6 | 4 | 12 | 2 | > 50000 | 2 | 5000 | 9 | 1.67 | 7 | > 589 |  |  |  |  |  | 
CC(C)N1CCC(Oc2ccc3c(c2)cc2n3CCNC2=O)CC1 | > 50000 |  | 1 | 70 | 25 | > 50000 | 38 | 4000 | 1 | -0.05 | 6 | > 436 |  |  |  |  |  | 
CC(C)N1CCC(Oc2ccc3c(c2)cc2n3C[C@H](C)NC2=O)CC1 | > 50000 | 26 | 3 |  | 6 | > 50000 | 14 | > 50000 | -2 | 0.23 | 15 | > 455 |  |  |  |  |  | 
CC(C)N1CCC(Oc2ccc3c(c2)cc2n3CCN(Cc3cccnc3)C2=O)CC1 |  | 3 |  |  | 5 |  | 13 |  | 3 |  | 3 |  |  |  |  |  |  | 
CC(C)N1CCC(Oc2ccc3c(c2)cc2n3CCN(C(C)C)C2=O)CC1 |  | -2 |  |  | 27 |  | 25 |  | -6 |  | -6 |  |  |  |  |  |  | 
COCCN1CCn2c(cc3cc(OC4CCN(C(C)C)CC4)ccc32)C1=O |  | 6 |  |  | 19 |  | 51 |  |  |  | 0 |  |  |  |  |  |  | 
CC(C)N1CCC(Oc2ccc3c(c2)cc2n3[C@H](C)CNC2=O)CC1 | > 50000 | 10 |  | 29 | 26 | > 50000 | 29 | 22000 | -4 | 0.23 | 9 | > 455 |  |  |  |  |  | 
CC(C)N1CCC(Oc2ccc3c(c2)cc2n3CCN(Cc3ccc(F)cc3)C2=O)CC1 | > 50000 | -3 | 5 | 17 | 7 | > 50000 | 14 | 35000 | 17 | 2.06 | 1 | 382 (≈ 877 µM) |  |  |  |  |  | 
